Laboratory results reported in ChEMBL document CHEMBL1132944, “Poly(N-acryl amino acids): a new class of biologically active polyanions” (2000).

Legend:
Type in all cases: functional
[1] = Anti-coagulation activity evaluated as activated partial thromboplastin time (APTT) of the non-sulfated compound determined for 25 ug/mL in pooled normal plasma
Method in brief: (§1)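 Activated partial thromboplastin time was measured in pooled normal human plasma with a commercial liquid silica-activator APTT kit. Polymer was added to the plasma, and clotting time was recorded in seconds. Plasma without polymer served as the control, and heparin was the positive control.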

[2] = Anti-coagulation activity evaluated as activated partial thromboplastin time (APTT) of the sulfated compound determined for 25 ug/mL in pooled normal plasma; method in brief: as §1
[3] = Anti-coagulation activity evaluated as activated partial thromboplastin time (APTT) determined for 25 ug/ml in pooled normal plasma; method in brief: as §1
[4] = Anti-coagulation activity evaluated as activated partial thromboplastin time (APTT) determined for 250 ug/ml in pooled normal plasma; method in brief: as §1

| SMILES | APTT [1] [s] | APTT [2] [s] | APTT [3] [s] | APTT [4] [s] |
| --- | --- | --- | --- | --- |
| CCC(C)C(=O)N[C@H](COS(=O)(=O)[O-])C(=O)[O-].[Na+].[Na+] (stereo partly drawn) | 32 | 35 |  |  |
| CCC(C)C(=O)N[C@H](CO)C(=O)O (stereo partly drawn) |  |  | 39 |  |
| CCC(C)C(=O)N[C@H](Cc1c[nH]cn1)C(=O)[O-].[Na+] (stereo partly drawn) |  |  | 30 |  |
| CCC(C)C(=O)N1C[C@@H](OS(=O)(=O)O)C[C@@H]1C(=O)O (stereo partly drawn) | 37 | 100 |  |  |
| CCC(C)C(=O)N1CC[C@H](OS(=O)(=O)O)C1 (stereo partly drawn) | 39 | 32 |  |  |
| CCC(C)C(=O)N[C@H](Cc1ccccc1)C(=O)[O-].[Na+] (stereo partly drawn) |  |  | 56 | 109 |
| CCC(C)C(=O)N[C@@H](C(=O)[O-])C(C)(C)C.[Na+] (stereo partly drawn) |  |  | 36 |  |
| CCC(C)C(=O)NCC(=O)O (stereo not drawn) |  |  | 40 |  |
| CCC(C)C(=O)N[C@H](Cc1ccc(O)cc1)C(=O)[O-].[Na+] (stereo partly drawn) |  |  | 32 |  |
| CCC(C)C(=O)N[C@H](Cc1ccc(OS(=O)(=O)[O-])cc1)C(=O)[O-].[Na+].[Na+] (stereo partly drawn) | 35 | 45 |  |  |
| CCC(C)C(=O)N1C[C@@H](O)C[C@@H]1C(=O)O (relative stereo) |  |  | 37 |  |
| CCC(C)C(=O)N1CCC[C@@H]1C(=O)[O-].[Na+] (stereo partly drawn) |  |  | 55 | 109 |
| CCC(C)C(=O)N[C@H](CC(C)C)C(=O)[O-].[Na+] (stereo partly drawn) |  |  | 36 |  |
| CCC(C)C(=O)N[C@H](CCC(=O)[O-])C(=O)[O-].[Na+].[Na+] (stereo partly drawn) |  |  | 56 | 75 |
| CCC(C)C(=O)N1C[C@H](O)C[C@@H]1C(=O)O (relative stereo) |  |  | 35 |  |
| CCC(C)C(=O)N[C@H](CCCCN)C(=O)[O-].[Na+] (stereo partly drawn) |  |  | 33 |  |
